According to ChEMBL document CHEMBL1127038 (J Med Chem, 1993):

organism: Cavia porcellus; assay: Nagative chronotropic activity was expressed as percent changes in atrial rate on guinea pig spontaneously beating isolated right atrium at 10 e-5 M; format: functional, Cardiac atrium; conditions: not given

Compound	Change [%]
COc1ccc(CCN(C)CCCC(C#N)(c2ccc(OC)c(OC)c2)C(C)C)cc1OC (stereo not drawn)	94
COc1ccc(CCN(C)C2CCCC(C(C#N)(c3ccc(OC)c(OC)c3)C(C)C)C2)cc1OC (stereo in doubt; 2a)	78
COc1ccc(CCN(C)C2CCCC(C(C#N)(c3ccc(OC)c(OC)c3)C(C)C)C2)cc1OC (stereo in doubt; 2b)	93
COc1ccc(CCN(C)C2CCCC(C(C#N)(c3ccc(OC)c(OC)c3)C(C)C)C2)cc1OC (stereo in doubt; 2c)	89
COc1ccc(CCN(C)C2CCCC(C(C#N)(c3ccc(OC)c(OC)c3)C(C)C)C2)cc1OC (stereo in doubt; 2d)	75

organism: Cavia porcellus; assay: Nagative inotropic activity was expressed as percent changes in developed tension in isolated guinea pig left atrium at 10E-5 M; format: functional, Cardiac atrium; conditions: not given
Method in brief: (§1)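 Isolated guinea pig left atrium, electrically driven at 1 Hz. Developed tension measured at 10⁻⁵ M and given as percent change from control, mean ±SEM, n = 5-6.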

Compound	Change [%]
COc1ccc(CCNC2CCCC(C(C#N)(c3ccc(OC)c(OC)c3)C(C)C)C2)cc1OC (stereo in doubt; 7a)	82
COc1ccc(CCNC2CCCC(C(C#N)(c3ccc(OC)c(OC)c3)C(C)C)C2)cc1OC (stereo in doubt; 7b)	74
COc1ccc(CCNC2CCCC(C(C#N)(c3ccc(OC)c(OC)c3)C(C)C)C2)cc1OC (stereo in doubt; 7c)	70
COc1ccc(CCNC2CCCC(C(C#N)(c3ccc(OC)c(OC)c3)C(C)C)C2)cc1OC (stereo in doubt; 7d)	83

organism: Cavia porcellus; assay: Negative inotropic activity was calculated from log concentration/response curves; format: functional; conditions: not given
Method in brief: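 Guinea pig left atrium driven at 1 Hz; decrease in developed tension measured. Potency is from log concentration/response curves by Litchfield–Wilcoxon probit analysis, n = 6-8.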

Compound	ED50 [nM]
COc1ccc(CCN(C)CCCC(C#N)(c2ccc(OC)c(OC)c2)C(C)C)cc1OC (stereo not drawn)	610
COc1ccc(CCN(C)C2CCCC(C(C#N)(c3ccc(OC)c(OC)c3)C(C)C)C2)cc1OC (stereo in doubt; 2a)	100
COc1ccc(CCN(C)C2CCCC(C(C#N)(c3ccc(OC)c(OC)c3)C(C)C)C2)cc1OC (stereo in doubt; 2b)	1300
COc1ccc(CCN(C)C2CCCC(C(C#N)(c3ccc(OC)c(OC)c3)C(C)C)C2)cc1OC (stereo in doubt; 2c)	60
COc1ccc(CCN(C)C2CCCC(C(C#N)(c3ccc(OC)c(OC)c3)C(C)C)C2)cc1OC (stereo in doubt; 2d)	200
COc1ccc(CCNC2CCCC(C(C#N)(c3ccc(OC)c(OC)c3)C(C)C)C2)cc1OC (stereo in doubt; 7a)	900
COc1ccc(CCNC2CCCC(C(C#N)(c3ccc(OC)c(OC)c3)C(C)C)C2)cc1OC (stereo in doubt; 7b)	110
COc1ccc(CCNC2CCCC(C(C#N)(c3ccc(OC)c(OC)c3)C(C)C)C2)cc1OC (stereo in doubt; 7c)	660
COc1ccc(CCNC2CCCC(C(C#N)(c3ccc(OC)c(OC)c3)C(C)C)C2)cc1OC (stereo in doubt; 7d)	1100

organism: Cavia porcellus; assay: Percent inhibition of calcium-induced contraction on K+ -depolarized guinea pig aortic strips at 10 e-4 M; format: functional, Aorta; conditions: not given
Method in brief: (§2)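 Guinea pig aortic strips depolarized with K⁺ and contracted by calcium. Inhibition of the calcium-induced contraction measured at 10⁻⁴ M, mean ±SEM, n = 6-7.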

Compound	Inhibition [%]
COc1ccc(CCN(C)C2CCCC(C(C#N)(c3ccc(OC)c(OC)c3)C(C)C)C2)cc1OC (stereo in doubt; 2a)	37
COc1ccc(CCN(C)C2CCCC(C(C#N)(c3ccc(OC)c(OC)c3)C(C)C)C2)cc1OC (stereo in doubt; 2b)	30
COc1ccc(CCN(C)C2CCCC(C(C#N)(c3ccc(OC)c(OC)c3)C(C)C)C2)cc1OC (stereo in doubt; 2c)	49
COc1ccc(CCN(C)C2CCCC(C(C#N)(c3ccc(OC)c(OC)c3)C(C)C)C2)cc1OC (stereo in doubt; 2d)	58

organism: Cavia porcellus; assay: Nagative chronotropic activity was expressed as percent changes in atrial rate on guinea pig spontaneously beating isolated right atrium at 10E-5 M; format: functional, Cardiac atrium; conditions: not given

Compound	Change [%]
COc1ccc(CCNC2CCCC(C(C#N)(c3ccc(OC)c(OC)c3)C(C)C)C2)cc1OC (stereo in doubt; 7a)	78
COc1ccc(CCNC2CCCC(C(C#N)(c3ccc(OC)c(OC)c3)C(C)C)C2)cc1OC (stereo in doubt; 7b)	66
COc1ccc(CCNC2CCCC(C(C#N)(c3ccc(OC)c(OC)c3)C(C)C)C2)cc1OC (stereo in doubt; 7c)	64
COc1ccc(CCNC2CCCC(C(C#N)(c3ccc(OC)c(OC)c3)C(C)C)C2)cc1OC (stereo in doubt; 7d)	84

organism: Cavia porcellus; assay: Percent inhibition of calcium-induced contraction on K+ -depolarized guinea pig aortic strips at 10E-4 M; format: functional, Aorta; conditions: not given; method in brief: as §2

Compound	Inhibition [%]
COc1ccc(CCNC2CCCC(C(C#N)(c3ccc(OC)c(OC)c3)C(C)C)C2)cc1OC (stereo in doubt; 7a)	62
COc1ccc(CCNC2CCCC(C(C#N)(c3ccc(OC)c(OC)c3)C(C)C)C2)cc1OC (stereo in doubt; 7b)	35
COc1ccc(CCNC2CCCC(C(C#N)(c3ccc(OC)c(OC)c3)C(C)C)C2)cc1OC (stereo in doubt; 7c)	40
COc1ccc(CCNC2CCCC(C(C#N)(c3ccc(OC)c(OC)c3)C(C)C)C2)cc1OC (stereo in doubt; 7d)	56

organism: Cavia porcellus; assay: Negative chronotropic activity was calculated from log concentration/response curves; format: functional; conditions: not given

Compound	ED30 [nM]
COc1ccc(CCN(C)CCCC(C#N)(c2ccc(OC)c(OC)c2)C(C)C)cc1OC (stereo not drawn)	70
COc1ccc(CCN(C)C2CCCC(C(C#N)(c3ccc(OC)c(OC)c3)C(C)C)C2)cc1OC (stereo in doubt; 2a)	75
COc1ccc(CCN(C)C2CCCC(C(C#N)(c3ccc(OC)c(OC)c3)C(C)C)C2)cc1OC (stereo in doubt; 2b)	230
COc1ccc(CCN(C)C2CCCC(C(C#N)(c3ccc(OC)c(OC)c3)C(C)C)C2)cc1OC (stereo in doubt; 2c)	1300
COc1ccc(CCN(C)C2CCCC(C(C#N)(c3ccc(OC)c(OC)c3)C(C)C)C2)cc1OC (stereo in doubt; 2d)	420
COc1ccc(CCNC2CCCC(C(C#N)(c3ccc(OC)c(OC)c3)C(C)C)C2)cc1OC (stereo in doubt; 7a)	2400
COc1ccc(CCNC2CCCC(C(C#N)(c3ccc(OC)c(OC)c3)C(C)C)C2)cc1OC (stereo in doubt; 7b)	60
COc1ccc(CCNC2CCCC(C(C#N)(c3ccc(OC)c(OC)c3)C(C)C)C2)cc1OC (stereo in doubt; 7c)	1400
COc1ccc(CCNC2CCCC(C(C#N)(c3ccc(OC)c(OC)c3)C(C)C)C2)cc1OC (stereo in doubt; 7d)	370

organism: Cavia porcellus; assay: Inhibition concentration of vasodilation was calculated from log concentration/response curves; format: functional; conditions: not given
Method in brief: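 K⁺-depolarized guinea pig aortic strips, calcium-induced contraction. Potency is from log concentration/response curves by Litchfield–Wilcoxon probit analysis, n = 6-8.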

Compound	IC50 [nM]
COc1ccc(CCN(C)C2CCCC(C(C#N)(c3ccc(OC)c(OC)c3)C(C)C)C2)cc1OC (stereo in doubt; 2c)	18000
COc1ccc(CCNC2CCCC(C(C#N)(c3ccc(OC)c(OC)c3)C(C)C)C2)cc1OC (stereo in doubt; 7a)	17000

same assay, conditions: Cavia porcellus

Compound	IC50 [nM]
COc1ccc(CCN(C)CCCC(C#N)(c2ccc(OC)c(OC)c2)C(C)C)cc1OC (stereo not drawn)	380
COc1ccc(CCN(C)C2CCCC(C(C#N)(c3ccc(OC)c(OC)c3)C(C)C)C2)cc1OC (stereo in doubt; 2d)	10000

organism: Cavia porcellus; assay: Nagative inotropic activity was expressed as percent changes in developed tension in isolated guinea pig left atrium at 10 e-5 M; format: functional, Cardiac atrium; conditions: not given; method in brief: as §1

Compound	Change [%]
COc1ccc(CCN(C)CCCC(C#N)(c2ccc(OC)c(OC)c2)C(C)C)cc1OC (stereo not drawn)	84
COc1ccc(CCN(C)C2CCCC(C(C#N)(c3ccc(OC)c(OC)c3)C(C)C)C2)cc1OC (stereo in doubt; 2a)	84
COc1ccc(CCN(C)C2CCCC(C(C#N)(c3ccc(OC)c(OC)c3)C(C)C)C2)cc1OC (stereo in doubt; 2b)	75
COc1ccc(CCN(C)C2CCCC(C(C#N)(c3ccc(OC)c(OC)c3)C(C)C)C2)cc1OC (stereo in doubt; 2c)	86
COc1ccc(CCN(C)C2CCCC(C(C#N)(c3ccc(OC)c(OC)c3)C(C)C)C2)cc1OC (stereo in doubt; 2d)	74
